# INS-1E GSIS act = GLuc luminescence reporter in INS-1E cells, primary screen for activators of glucose-dependent secretion of insulin; INS-1E GLuc reporter insulin secretion, 2-3 h; activation, % at 16.6 µM; 0.61% of 370,000 active; AID 743287;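 active means lowest replicate activation of at least 40%, so every replicate reaches that level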;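 further: 0% = median of neutral control wells and 100% = median of IBMX positive control wells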
# RAD54 inh = RAD54 (human) branch migration inhibition. Q92698. RAD54 Holliday junction branch migration, FAM/BHQ fluorescence. inhibition, % at 10.4 µM. 0.14% of 360,000 active;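 active means mean normalized replicate activity at least 40 and at least half of replicates scoring 40 or more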;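 further: 0% = median of neutral control wells and 100% = median of positive control wells; inhibitors cause a drop in the FAM fluorescence signal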
# Ecoli rRNA inh = selective bacterial rRNA inhibition in E. coli | GFP signal change (wild-type ribosome), % (test concentration not listed) | E. coli WT GFP vs humanized-ribosome RFP mutants, fluorescence, 24 h; hits give low values; DMSO median 0, no signal -100 | 1.6% of 350,000 active | AID 720706;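 active means significant combined selectivity score with lowered wild-type GFP, culture density cut under 30%, mutant RFP and density less affected; inactive means any of these conditions unmet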
# AF4-AF9 inh = MLL-AF4/AF9 protein interaction inhibition; AlphaScreen, biotin-AF4 peptide binding to FLAG-AF9; 0.47% of 350,000 active; P42568; inhibition, % at 10 µM;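 active means every replicate reaching a set inhibition limit, whatever the replicate mean, cut at about 25% in these data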;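 further: 0% = plate neutral control median and 100% = total signal loss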
# Target sequence (P42568 whole entry, looked up): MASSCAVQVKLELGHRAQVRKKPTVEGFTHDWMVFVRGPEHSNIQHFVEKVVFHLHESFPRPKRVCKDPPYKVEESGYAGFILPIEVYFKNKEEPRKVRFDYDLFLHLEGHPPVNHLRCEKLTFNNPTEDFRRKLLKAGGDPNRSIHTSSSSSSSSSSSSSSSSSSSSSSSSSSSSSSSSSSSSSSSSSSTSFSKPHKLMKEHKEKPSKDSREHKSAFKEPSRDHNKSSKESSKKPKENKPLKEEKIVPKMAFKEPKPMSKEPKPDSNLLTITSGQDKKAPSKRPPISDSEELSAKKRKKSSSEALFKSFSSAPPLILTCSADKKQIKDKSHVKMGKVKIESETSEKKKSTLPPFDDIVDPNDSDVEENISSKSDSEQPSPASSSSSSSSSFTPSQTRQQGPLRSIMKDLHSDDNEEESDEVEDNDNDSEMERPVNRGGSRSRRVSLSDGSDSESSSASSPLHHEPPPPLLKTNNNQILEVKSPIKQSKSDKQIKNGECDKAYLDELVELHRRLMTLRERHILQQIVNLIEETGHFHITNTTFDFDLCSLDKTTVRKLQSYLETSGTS
# E-sel inducer = induces E-selectin expression in human endothelial cells; activation, % at 7.58 µM; P16581; HUVEC E-selectin immunofluorescence imaging; normalized: neutral wells 0, TNF-alpha wells 100; 0.37% of 260,000 active;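 active means mean E-selectin-positive cell signal at least 10% of the positive control, reached in at least 60% of replicates, without over 20% cell loss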
#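 System: HUVEC, human umbilical vein endothelial cells; quantity: 3,000 cells/well; buffer or medium: EGM-2 medium, gelatin-coated wells; dosing: single-point compound dose; detection: immunofluorescence imaging; evaluation: % PE-positive cells; benchmarks: TNF-alpha, DMSO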
# RAD52 inh = blocks human RAD52 DNA annealing; P43351; recombinant RAD52 DNA annealing, FRET fluorescence; inhibition, % at 18.7 µM; 0.46% of 360,000 active; AID 651710;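 active means every replicate showing at least 50% inhibition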
# * hit, by the source's call; / = not tested or not shown; ! = a repeat was not active. An excerpt weighted towards active compounds, which were near 2.6% of everything screened.
SMILES,INS-1E GSIS act,RAD54 inh,Ecoli rRNA inh,AF4-AF9 inh,E-sel inducer,RAD52 inh
CC(CCCN(C)C)C(Cc1ccccc1)c1ccccc1 (centres undefined),-14,4,-47*,7,0,26
CN1CCN(C(=O)C[C@H]2CC[C@H]3[C@@H](COC[C@H](O)CN3C(=O)Cc3ccccc3)O2)CC1,4,2,2,1,0,-4
COC(=O)COc1ccc(C)cc1-n1nc2ccccc2n1,48*,-2,-9,-4,2,-8
C[C@H]1CN([C@@H](C)CO)C(=O)Cc2cc(NC(=O)c3ccncc3)ccc2O[C@H]1CN(C)S(=O)(=O)c1ccc(F)cc1,17,3,-1,0,0,-10
O=C(NC1CCN(Cc2ccccc2)CC1)c1ccc2c(c1)[nH]c(=O)n2Cc1ccc(F)cc1,-6,/,-32*,8,/,-104
O=Cc1c(-c2ccc(Cl)cc2)oc2ccc(O)cc12,-4,-5,-30*,-1,/,-11
COc1ccccc1/C=C1\SC(=S)N(CCC(=O)Nc2cccc(O)c2)C1=O,3,-1,-31*,6,/,-23
NS(=O)(=O)c1ccc(CCNC(=O)c2cc([N+](=O)[O-])ccc2N2CCCCC2)cc1,3,-4,-17*,2,/,2
C[C@@H]1CN([C@H](C)CO)C(=O)c2cc(C#CC3(O)CCCC3)cnc2O[C@@H]1CN(C)C(=O)Nc1ccc2c(c1)OCO2,25,7,4,-6,0,6
O=c1c2ccccc2nc(COc2ccccc2)n1/N=C/c1cc([N+](=O)[O-])ccc1O,-16,3,6,2,0,4
CC1=C(C(=O)OCc2ccccc2)C(c2ccc3ccccc3c2)NC(=O)N1CCCC(=O)O (centres undefined),8,-10,-16*,0,0,-26
CC/C(C)=N\N=C\c1c(O)n(CC)c2cc(C3=NNC(=O)CC3)ccc12,/,-1,/,/,/,/
COc1ccc(/C=C/C(=O)C23CC4CC(CC(C4)C2)C3)cc1CN1CCOCC1,-11,/,/,26*,0,-5
Cc1ccc(NC(=O)CC2NCCNC2=O)cc1 (centres undefined),/,-9,/,/,/,/
COC(=O)CN1C(=S)N(c2ccc(F)cc2)C(=O)C1CC(=O)Nc1ccccc1 (centres undefined),-35,-1,-6,3,6,-15
O=C(N/N=C/c1ccc(O)cc1O)NC12CC3CC(CC(C3)C1)C2,41*,6,4,-2,0,8
CCc1nc2ccccc2n1CCc1ccccc1,39,/,-24*,2,7,-14
CCC(c1ccccc1)C(CC)c1cc(O)c(O)c(O)c1 (centres undefined),1,3,-26*,-2,1,-7
Nc1ccccc1SC(CC(=O)c1ccccc1)c1ccc([N+](=O)[O-])cc1 (centres undefined),2,1,-20*,5,0,-16
Cc1csc(SC(C)c2nc3scc(-c4ccccc4)c3c(=O)[nH]2)n1 (centres undefined),-3,/,-24*,-2,0,-7
CN(c1ccccc1)S(=O)(=O)c1ccccc1Br,-10,-2,-38*,0,0,-6
NNC(=O)Cc1csc(-c2ccccc2)n1,-8,/,-28*,-3,/,-12
CC(CNCCCn1cnc2c(OCc3ccccc3)ncnc21)c1ccccc1 (centres undefined),-9,-9,-17*,3,8,-17
NCCN1C(=O)S/C(=C\c2ccc3c(c2)OCO3)C1=O,-3,/,5,-7,0,23
O=C(N[C@@H]1CC[C@@H](CCn2cc(C3(O)CCCC3)nn2)O[C@H]1CO)C1CC1,19,6,0,-2,0,-6
SMILES,INS-1E GSIS act,RAD54 inh,Ecoli rRNA inh,AF4-AF9 inh,E-sel inducer,RAD52 inh
O=C(C[C@H]1C[C@H](C(=O)N2CCCCC2)[C@@]2(CCc3ccccc3)c3[nH]c4cc(-c5ccco5)ccc4c3CCN2C1=O)NCCN1CCOCC1,0,-5,-6,26*,1,-11
Cc1ccccc1S(=O)(=O)N1CCCCN2[C@@H](CO)[C@H](c3ccc(-c4ccccc4)cc3)[C@@H]2C1,/,1,/,-1,/,71*
CCn1nc(C(=O)OCc2cccc(S(=O)(=O)N(C)C)c2)c2ccccc2c1=O,13,/,-25*,7,1,-8
Cn1cc([N+](=O)[O-])c(C(=O)Nc2ccn(C34CC5CC(CC(C5)C3)C4)n2)n1,-13,/,-26*,-30,0,5
CC=Cc1ccc2n(c1=O)C[C@H]1[C@H](CO)[C@@H](C(=O)NCC3CC3)N(Cc3ccccc3)[C@@H]21 (mixture of isomers),-8,1,1,-1,0,-44
CCOc1ccccc1OCCC(=O)NNC(=O)Cn1nc(C)cc1C,53*,16,18,0,2,-4
CN1c2ccccc2-c2nc3ccccc3n2C1c1ccccn1 (centres undefined),/,-10,/,/,/,/
CO[C@@H]1CN(C)C(=O)c2ccc(NC(=O)CC(F)(F)F)cc2OC[C@H](C)N(C(=O)C2CC2)C[C@H]1C,3,/,0,-6,0,-85
CN(Cc1ccccc1)c1nc2c(c(=O)[nH]c(=O)n2C)n1Cc1ccccc1,70*,-11,0,/,/,-7
COCC(=O)N1CC2(C1)CN(Cc1ccccn1)[C@@H](CO)c1[nH]c3cc(OC)ccc3c12,7,/,3,-2,0,-98
O=C(c1ccc(Cl)c(S(=O)(=O)N2CCCCCC2)c1)N1CCN(c2ccccc2O)CC1,-5,/,-44*,2,-1,-12
CCC(=O)N1CC(=O)N2[C@@H](CO)[C@H](c3ccc(C#Cc4cccnc4)cc3)[C@@H]2C1,1,/,6,-13,0,5
COc1ccc(C(=O)N2C[C@H]3[C@@H](c4ccccc42)[C@H](CO)N3Cc2ccc(Cl)cc2)cc1,-16,5,-26,3,0,4
O=C(c1cccc(F)c1)N1CC2(C1)[C@@H](c1ccccc1)[C@@H](CO)N2C(=O)C1CCC1,0,/,-3,1,0,-3
CC1Cc2ccccc2N1C(=O)COC(=O)c1cc(Br)ccc1O (centres undefined),-17,/,10,-1,5,-10
COc1ccc(-c2ccc3c(c2)O[C@@H](CN(C)Cc2ccccc2C(=O)O)[C@H](C)CN([C@@H](C)CO)S3(=O)=O)cc1,-4,1,-6,4,0,3
